The text below walks through data of paper PMC10938568 (Science Advances, 2021).

For one assay, the system named is TFEB. As to the kind of experiment: TFEB activation / nuclear localization. Type of assay: cell-based. The method in brief: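 FNIP1/2_DKO HeLa expressing WT or LIR FNIP1 were stimulated with two TRPML1-activating agents (2 μM and 1 μM). TFEB was immunostained with primary antibody overnight at 4°C, then Alexa secondary (1:1000) with DAPI for 1 h at RT. TFEB nuclear localization was scored by high-content imaging, ≥1500 cells per condition. Values are means ± SD; unpaired t test.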

A further assay concerns FNIP1/2_DKO HeLa cells. As to the kind of experiment: GPNMB protein level. In kind it is cell-based. The following applies: prolonged treatment; WT or LIR FNIP1 in FNIP1/2_DKO HeLa. The method in brief: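 GPNMB, a TFEB/TFE3 target, was read by Western blot in FNIP1/2_DKO HeLa re-expressing WT or LIR-variant FNIP1 after prolonged stimulation to activate TRPML1. Cells were grown at 37°C in 5% CO2. Lysates were denatured in Laemmli buffer (100°C, 5 min). Primary antibody (1:1000 unless noted) was in 5% BSA/TBS-0.2% Tween 20, overnight at 4°C. HRP secondary was 1:20,000, 1 h at RT.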

For a further assay, the system named is HEK293T cells. As to the kind of experiment: LC3 lipidation / GFP-LC3B puncta, WT or ATG13_KO cells. In kind it is cell-based, human. The following applies: for LC3 lipidation / puncta (in words): HEK293T WT or ATG13_KO, MK6-83 25 μM, C8 2 μM, AZD8055 1 μM. The essentials:
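HEK293T cells in DMEM with 10% FBS and 1% penicillin/streptomycin at 37°C, 5% CO2, treated over a time course. Lysates denatured in Laemmli buffer at 100°C for 5 min. Immunoblot: primary antibodies in 5% BSA/TBS-0.2% Tween 20 overnight at 4°C; HRP secondaries at 1:20,000 for 1 h at room temperature. GFP-LC3B followed by time-lapse imaging.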

A further assay deals with FLCN-FNIP1 complex. As to the kind of experiment: Co-immunoprecipitation of GABARAP with FLCN-FNIP1. Type of assay: binding, human. The settings on record: HEK293T cells, transfected 20 hours.
Assay [1] has as its system primary bone marrow–derived macrophages (BMDMs). As to the kind of experiment: LC3 puncta in primary BMDMs, ATG16L1 WT or K490A. Type of assay: cell-based, mouse. The settings on record: 1 hour.
The subject of assay [2] is FLCN-FNIP1 complex in HeLa cells. As to the kind of experiment: FLCN-FNIP recruitment to membrane fractions, Western blot. Type of assay: cell-based. The settings on record: monensin 1uM, C8 2uM, 30 min; WT or TRPML1_KO HeLa. The essentials:
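HeLa cells (WT or TRPML1_KO) grown in DMEM with 10% FBS and 1% penicillin/streptomycin at 37°C, 5% CO2. 1.5 × 10^6 cells plated the day before treatment. Membrane fractions prepared with a commercial kit and denatured in Laemmli buffer at 100°C for 5 min. Immunoblot: primary antibodies in 5% BSA/TBS-0.2% Tween 20 at 4°C overnight; HRP secondaries at 1:20,000 for 1 h at room temperature.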
(A western blot detects proteins with antibodies after separation by electrophoresis.)

Take `COc1ccc(-c2ccc3c(N4CCOC[C@@H]4C)nc(N4CCOC[C@@H]4C)nc3n2)cc1CO` [AZD8055]: the “TFEB activation versus ATG16L1 allele status (in words)” value in the assay on TFEB (ATG16L1_KO HeLa reexpressing ATG16L1 variants) is reported as “activated TFEB irrespective of ATG16L1 allele status”. The “TFEB activation / nuclear accumulation (in words)” value in the assay on TFEB (HeLa) was “robust TFEB activation”. The “GPNMB protein levels (in words)” value in the assay on FNIP1/2_DKO HeLa cells is recorded as “largely suppressed”. Also, the “LC3 lipidation, sensitivity to BafA1 or PIK-III (in words)” value in the assay with HEK293T cells (BafA1 100 nM, PIK-III 5 μM) is “sensitive to the VPS34 inhibitor PIK-III and potentiated with the vacuolater ATPase (V-ATPase) inhibitor bafilomycin A1 (BafA1)”. Besides, in the assay with HEK293T cells, the “LC3 lipidation / puncta (in words)” value is on record as “able to regulate LC3 lipidation in WT but not ATG13_KO cells”.
On to “GABARAP: full-length human GABARAP (1 to 117), ATG8 family protein”, for which the “interaction with FLCN-FNIP1 complex (in words)” value with FLCN-FNIP1 complex is recorded as “interacts with GABARAP through LIR-dependent binding”.
On to `CC1=CC(C)(C)N(C(=O)CN2C(=O)c3ccccc3C2=O)c2ccccc21` [ML-SA1], for which the “LC3 puncta in BMDMs (in words)” value in assay [1] is recorded as “unable to induce LC3 puncta in ATG16L1^K490A-expressing cells”. Moreover, the “LC3 lipidation / puncta (in words)” value in the assay with HEK293T cells is “rapid conversion of LC3 from its cytoplasmic “I” form to the lipidated, punctate “II” form in both wild-type (WT) and autophagy-deficient cells (ATG13_KO)”.
For the compound `CC[C@@]1([C@@H]2O[C@@H]([C@H]3O[C@@](O)(CO)[C@H](C)C[C@@H]3C)C[C@@H]2C)CC[C@H]([C@]2(C)CC[C@]3(C[C@H](O)[C@@H](C)[C@@H]([C@@H](C)[C@@H](OC)[C@H](C)C(=O)O)O3)O2)O1` [monensin], the “TFEB activation, FNIP1-LIR dependence (in words)” value in the assay with TFEB (FNIP1-WT or FNIP1-LIR in FNIP1/2_DKO HeLa, monensin 1uM, 4 hr) was “regulated TFEB activation in an FNIP1-LIR domain–dependent manner”. The “FLCN-FNIP membrane recruitment (in words)” value in assay [2] is listed as “could induce FLCN-FNIP1 complex sequestration independently of TRPML1”.
For the compound `Cc1ccc(S(=O)(=O)Nc2ccccc2N2CCCCC2)s1` [MK6-83], the “LC3 lipidation / puncta (in words)” value in the assay on HEK293T cells was “rapid conversion of LC3 from its cytoplasmic “I” form to the lipidated, punctate “II” form in both wild-type (WT) and autophagy-deficient cells (ATG13_KO)”.
For the compound `CO/C1=C\C(C)=C\[C@@H](C)[C@@H](O)[C@@H](C)C/C(C)=C/C=C/[C@H](OC)[C@@H]([C@@H](C)[C@@H](O)[C@H](C)[C@@]2(O)C[C@@H](O)[C@H](C)[C@@H](C(C)C)O2)OC1=O` [BafA1, bafilomycin A1], in the assay on TFEB (BafA1 100 nM, acute, HeLa), the “TFEB activation, effect of BafA1 cotreatment (in words)” value is on record as “sufficient to block TFEB activation by TRPML1 agonists; however, it did not affect TFEB activation upon mTOR inhibition”.
